SMILES strings stand for the structures.
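Also: active if original authors judged signal statistically different from baseline.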

The experiment deals with T1, UniProt Q7TRX0.
T1 sequence (whole entry): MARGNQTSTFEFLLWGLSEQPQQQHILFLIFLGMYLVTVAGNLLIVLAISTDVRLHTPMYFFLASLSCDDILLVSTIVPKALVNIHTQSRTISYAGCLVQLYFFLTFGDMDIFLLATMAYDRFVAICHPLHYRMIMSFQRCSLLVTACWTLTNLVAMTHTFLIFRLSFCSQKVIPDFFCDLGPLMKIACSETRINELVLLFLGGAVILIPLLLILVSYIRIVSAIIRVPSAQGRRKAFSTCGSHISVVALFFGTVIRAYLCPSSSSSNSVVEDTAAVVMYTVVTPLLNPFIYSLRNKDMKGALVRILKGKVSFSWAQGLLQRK
Particulars: stereoisomer not certain. The procedure, abridged:
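Whether a receptor–molecule pair is responsive (active) rests on the original authors' judgment that its measured signal was statistically different from baseline. Pairs without that judgment are non-responsive (inactive). Sources used varied assay methods, commonly transient luciferase assays in mammalian cell lines.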
Take `OCCc1ccccc1`: the “odorant receptor agonist call” value was “inactive”.
`CC(C)CS`: the “odorant receptor agonist call” value was “inactive”.
With `CCc1nccnc1CC` the entry was “inactive”; with `CCCCCC=CCCC=O`, “inactive”; with `CCc1ccc(O)cc1`, “inactive”.
The same measure for `CC(=O)OCc1ccc2c(c1)OCO2`: “inactive”; for `O=C(O)CCCCCCCCC(=O)O`: “inactive”; for `C1CCOC1`: “inactive”.
Regarding `CCN(CC)CC`, the “odorant receptor agonist call” value was “inactive”.
The same measure for `C=C(C)C1CCC2(C)OC2C1` (stereo not drawn): “inactive”.
The same measure for `CCCO`: “inactive”; for `CC=Cc1ccc(OC)cc1`: “inactive”; for `C=CC(=C)CCC=C(C)CCC=C(C)C`: “inactive”.
The same measure for `CCOC(=O)CC(C)C`: “inactive”; for `COc1cnccn1`: “inactive”; for `Cc1c(C)c(C)c(C=O)c(C)c1C`: “inactive”.
Consider `COc1nccnc1C`, for which the “odorant receptor agonist call” value was “inactive”.
Turning to `Cc1ccc(OC(=O)C(C)C)cc1`, the “odorant receptor agonist call” value is “inactive”.
For the compound `CCC=CCCCCC=O`, the “odorant receptor agonist call” value was “inactive”.
Regarding `CCc1ncc(C)nc1CC`, the “odorant receptor agonist call” value was “inactive”.
The same measure for `CCC(C)O` (stereo not drawn): “inactive”.
The same measure for `CC(=O)OCCc1ccccc1`: “inactive”; for `CC1(C)CC(=O)CC(=O)C1`: “inactive”.
The same measure for `OCC=Cc1ccccc1`: “inactive”.
As to `CCCCCCC=CC=O`, the “odorant receptor agonist call” value is “inactive”.
With `CCCCCCCCC=CC=O` the entry was “inactive”; with `CC(C)=C1CCC(C)CC1=O` (stereo not drawn), “inactive”; with `OCCCCCCCCCO`, “inactive”.
The same measure for `O=C(OCc1ccccc1)c1ccccc1O`: “inactive”; for `CC(=O)OC1(C)CCC23CC1C(C)(C)C2CCC3C` (stereo not drawn): “inactive”.
The same measure for `CC1CCC(C(C)C)C(=O)C1` (stereo not drawn): “inactive”; for `COc1nccnc1C(C)C`: “inactive”; for `CCCC(C)C(=O)OCC` (stereo not drawn): “inactive”.

For the origin of these results see the M2OR odorant receptor database.
